Assay results collected from several papers.
Compare with care: the assays were run in different laboratories.
Observed: cell growth or viability

With `COc1cc2c(cc1O)CCN(Cc1cc(Br)c(OC)c(OC)c1)C2` the GI50 was 177 nM (CNSSF-539; SRB).
The IC50 of `O=C1Nc2ccc(C(=O)N3CCOCC3)cc2C(=O)CCc2ccccc21` is reported as greater than 270000 nM (L6).
With `CC(=O)Nc1cccc(-n2c(=O)n(C3CC3)c(=O)c3c(Nc4ccc(I)cc4F)n(C)c(=O)c(C)c32)c1` the viability was 99.6% (SW1417; resazurin; 780 pM, 72 h).
`CCOC(=O)n1ccn(C)c1=S` has an IC50 of less than 70 nM (GISTT1; resazurin; 72 h).
`O=C1Nc2ccccc2CCCc2ccccc21` gave an IC50 of 190000 nM (L6).
For `CN(C)CCCn1c2c(c3ccncc3c1=O)C(=O)c1ccccc1-2`, the GI50 was 708 nM (CNSSF-539; SRB).
With `CC(C)C[C@H](NC(=O)[C@H](Cc1ccccc1)NC(=O)c1cnccn1)B(O)O` the IC50 was 6 nM (GISTT1; 72 h).
`COc1cc2c(cc1O)CCN(Cc1cc(Cl)c(OC)c(OC)c1)C2` gave a GI50 of 365 nM (CNSSF-539; SRB).
`Cc1cc2c(cc1N1C(=O)c3cccc4c(CCCO)ccc(c34)C1=O)n(C)c(=O)n2C` (racemic) has a GI50 of greater than 10000 nM (MDA-MB-453; resazurin).
For `O=C1Nc2cc(F)cc(F)c2C(=O)CCc2ccccc21`, the IC50 was 86000 nM (L6).
For `CC(=O)O[C@H]1C(=O)[C@@]2(C)[C@H]([C@H](OC(=O)c3ccccc3)[C@]3(O)C[C@H](OC(=O)[C@H](O)[C@@H](NC(=O)c4ccccc4)c4ccccc4)C(C)=C1C3(C)C)[C@]1(OC(C)=O)CO[C@@H]1C[C@@H]2O`, the IC50 was 210 nM (GISTT1; resazurin; 72 h).
`COc1cc2c(cc1OS(N)(=O)=O)CCN(Cc1cc(Cl)c(OC)c(OC)c1)C2` has a GI50 of 19 nM (CNSSF-539; SRB).
The IC50 of `N#Cc1ccc2c(c1)CCC(=O)c1ccccc1NC2=O` is reported as 150000 nM (L6).
